Results: ChEMBL document CHEMBL4257460, “Synthesis and antifungal activity of novel oxazolidin-2-one-linked 1,2,3-triazole derivatives” (2017)
Values after ≈ are worked out from the molar mass of the structure shown.

Legend:
Assay type in all cases: functional
Cyberlindnera jadinii = test: Antifungal activity against Candida utilis ATCC 9226 by M27-A3 guideline based method; conditions: Williopsis jadinii
How it was run: (§1)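 Broth microdilution per CLSI (M38-A for filamentous fungi, M27-A3 for yeasts), in MOPS-buffered RPMI-1640 medium. Itraconazole served as the reference antifungal. The MIC was read as the endpoint and expressed in µg/mL.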

Pichia kudriavzevii = test: Antifungal activity against Candida krusei ATCC 14243 by M27-A3 guideline based method; how it was run: as §1
Candida albicans = test: Antifungal activity against Candida albicans ATCC 10231 by M27-A3 guideline based method; how it was run: as §1
Mucor hiemalis = test: Antifungal activity against Mucor hiemalis ATCC 8690 by M38-A guideline based method; how it was run: as §1
Candida parapsilosis = test: Antifungal activity against Candida parapsilosis ATCC 22019 by M27-A3 guideline based method; conditions: Lodderomyces parapsilosis; how it was run: as §1
Rhizopus arrhizus = test: Antifungal activity against Rhizopus oryzae ATCC 10329by M38-A guideline based method; how it was run: as §1
Candida tropicalis = test: Antifungal activity against Candida tropicalis ATCC 13803 by M27-A3 guideline based method; how it was run: as §1
Aspergillus fumigatus = test: Antifungal activity against Aspergillus fumigatus ATCC 16907 by M38-A guideline based method; how it was run: as §1
Nakaseomyces glabratus = test: Antifungal activity against Candida glabrata ATCC 34138 by M27-A3 guideline based method; how it was run: as §1
[1] = system: Cutaneotrichosporon cutaneum; test: Antifungal activity against Trichosporon cutaneum ATCC 28592 by M38-A guideline based method; how it was run: as §1

Compound | MIC (Cyberlindnera jadinii) [µg/mL] | MIC (Pichia kudriavzevii) [µg/mL] | MIC (Candida albicans) [µg/mL] | MIC (Mucor hiemalis) [µg/mL] | MIC (Candida parapsilosis) [µg/mL] | MIC (Rhizopus arrhizus) [µg/mL] | MIC (Candida tropicalis) [µg/mL] | MIC (Aspergillus fumigatus) [µg/mL] | MIC (Nakaseomyces glabratus) [µg/mL] | MIC [1] [µg/mL]
O=C(c1ccccc1)c1nnn(CCn2c(-c3ccccc3)c(-c3ccccc3)oc2=O)c1-c1ccccc1 | 8 (≈ 15.6 µM) | 8 (≈ 15.6 µM) | 8 (≈ 15.6 µM) | 16 (≈ 31.2 µM) | 8 (≈ 15.6 µM) | 16 (≈ 31.2 µM) | 8 (≈ 15.6 µM) | 16 (≈ 31.2 µM) | 2 (≈ 3.9 µM) | 8 (≈ 15.6 µM)
Cc1ccc(S(=O)(=O)c2nnn(CCn3c(-c4ccccc4)c(-c4ccccc4)oc3=O)c2-c2ccc(Cl)cc2)cc1 | 8 (≈ 13.4 µM) | 8 (≈ 13.4 µM) | 8 (≈ 13.4 µM) | 16 (≈ 26.8 µM) | 8 (≈ 13.4 µM) | 16 (≈ 26.8 µM) | 8 (≈ 13.4 µM) | 4 (≈ 6.7 µM) | 4 (≈ 6.7 µM) | 8 (≈ 13.4 µM)
Cc1ccc(S(=O)(=O)c2nnn(CCn3c(-c4ccccc4)c(-c4ccccc4)oc3=O)c2-c2ccc([N+](=O)[O-])cc2)cc1 | 4 (≈ 6.58 µM) | 0.25 (≈ 0.411 µM) | 4 (≈ 6.58 µM) | 16 (≈ 26.3 µM) | 8 (≈ 13.2 µM) | 16 (≈ 26.3 µM) | 8 (≈ 13.2 µM) | 2 (≈ 3.29 µM) | 4 (≈ 6.58 µM) | 8 (≈ 13.2 µM)
Cc1ccc(S(=O)(=O)c2nnn(CCn3c(-c4ccccc4)c(-c4ccccc4)oc3=O)c2-c2ccccc2)cc1 | 8 (≈ 14.2 µM) | 0.5 (≈ 0.889 µM) | 8 (≈ 14.2 µM) | 4 (≈ 7.11 µM) | 8 (≈ 14.2 µM) | 16 (≈ 28.4 µM) | 8 (≈ 14.2 µM) | 2 (≈ 3.55 µM) | 1 (≈ 1.78 µM) | 8 (≈ 14.2 µM)
CC(=O)c1nnn(CCn2c(-c3ccccc3)c(-c3ccccc3)oc2=O)c1C | 8 (≈ 20.6 µM) | 8 (≈ 20.6 µM) | 8 (≈ 20.6 µM) | 16 (≈ 41.2 µM) | 4 (≈ 10.3 µM) | 8 (≈ 20.6 µM) | 8 (≈ 20.6 µM) | 16 (≈ 41.2 µM) | 2 (≈ 5.15 µM) | 8 (≈ 20.6 µM)
N#Cc1nnn(CCn2c(-c3ccccc3)c(-c3ccccc3)oc2=O)c1-c1ccccc1 | 8 (≈ 18.5 µM) | 0.5 (≈ 1.15 µM) | 8 (≈ 18.5 µM) | 2 (≈ 4.61 µM) | 8 (≈ 18.5 µM) | 16 (≈ 36.9 µM) | 8 (≈ 18.5 µM) | 16 (≈ 36.9 µM) | 0.12 (≈ 0.277 µM) | 8 (≈ 18.5 µM)
Cc1ccc(S(=O)(=O)c2nnn(CCn3c(-c4ccccc4)c(-c4ccccc4)oc3=O)c2-c2ccc(Cl)s2)cc1 | 8 (≈ 13.3 µM) | 2 (≈ 3.32 µM) | 8 (≈ 13.3 µM) | 16 (≈ 26.5 µM) | 4 (≈ 6.63 µM) | 16 (≈ 26.5 µM) | 8 (≈ 13.3 µM) | 16 (≈ 26.5 µM) | 2 (≈ 3.32 µM) | 8 (≈ 13.3 µM)
Cc1ccc(S(=O)(=O)c2nnn(CCn3c(-c4ccccc4)c(-c4ccccc4)oc3=O)c2-c2cccs2)cc1 | 8 (≈ 14.1 µM) | 8 (≈ 14.1 µM) | 8 (≈ 14.1 µM) | 16 (≈ 28.1 µM) | 8 (≈ 14.1 µM) | 16 (≈ 28.1 µM) | 8 (≈ 14.1 µM) | 8 (≈ 14.1 µM) | 1 (≈ 1.76 µM) | 8 (≈ 14.1 µM)
Cc1ccc(-c2c(S(=O)(=O)c3ccc(C)cc3)nnn2CCn2c(-c3ccccc3)c(-c3ccccc3)oc2=O)cc1 | 4 (≈ 6.94 µM) | 8 (≈ 13.9 µM) | 1 (≈ 1.73 µM) | 16 (≈ 27.7 µM) | 0.25 (≈ 0.434 µM) | 16 (≈ 27.7 µM) | 8 (≈ 13.9 µM) | 8 (≈ 13.9 µM) | 2 (≈ 3.47 µM) | 8 (≈ 13.9 µM)
Cc1ccc(S(=O)(=O)c2nnn(CCn3c(-c4ccccc4)c(-c4ccccc4)oc3=O)c2-c2cccc([N+](=O)[O-])c2)cc1 | 8 (≈ 13.2 µM) | 8 (≈ 13.2 µM) | 8 (≈ 13.2 µM) | 16 (≈ 26.3 µM) | 0.5 (≈ 0.823 µM) | 16 (≈ 26.3 µM) | 8 (≈ 13.2 µM) | 16 (≈ 26.3 µM) | 0.12 (≈ 0.197 µM) | 2 (≈ 3.29 µM)
CCC(C)n1ncn(-c2ccc(N3CCN(c4ccc(OCC5COC(Cn6cncn6)(c6ccc(Cl)cc6Cl)O5)cc4)CC3)cc2)c1=O (stereo not given) [ITRACONAZOLE] | 0.25 (≈ 0.354 µM) | 0.25 (≈ 0.354 µM) | 0.03 (≈ 0.0425 µM) | 4 (≈ 5.67 µM) | 0.06 (≈ 0.085 µM) | 1 (≈ 1.42 µM) | 0.06 (≈ 0.085 µM) | 1 (≈ 1.42 µM) | 1 (≈ 1.42 µM) | 8 (≈ 11.3 µM)
